In ChEMBL document CHEMBL1145927 (J Med Chem, 2003):
pIC50: −log10 of the molar value.

Columns and labels:
[1] = target: T1, Prostaglandin G/H synthase 2 (Homo sapiens) (UniProt P35354); assay: In vitro average percent Inhibition of Prostaglandin G/H synthase 2 (COX-2) at a concentration of 10 uM determined human whole blood by human whole blood (HWB) assay
T1 sequence (whole entry): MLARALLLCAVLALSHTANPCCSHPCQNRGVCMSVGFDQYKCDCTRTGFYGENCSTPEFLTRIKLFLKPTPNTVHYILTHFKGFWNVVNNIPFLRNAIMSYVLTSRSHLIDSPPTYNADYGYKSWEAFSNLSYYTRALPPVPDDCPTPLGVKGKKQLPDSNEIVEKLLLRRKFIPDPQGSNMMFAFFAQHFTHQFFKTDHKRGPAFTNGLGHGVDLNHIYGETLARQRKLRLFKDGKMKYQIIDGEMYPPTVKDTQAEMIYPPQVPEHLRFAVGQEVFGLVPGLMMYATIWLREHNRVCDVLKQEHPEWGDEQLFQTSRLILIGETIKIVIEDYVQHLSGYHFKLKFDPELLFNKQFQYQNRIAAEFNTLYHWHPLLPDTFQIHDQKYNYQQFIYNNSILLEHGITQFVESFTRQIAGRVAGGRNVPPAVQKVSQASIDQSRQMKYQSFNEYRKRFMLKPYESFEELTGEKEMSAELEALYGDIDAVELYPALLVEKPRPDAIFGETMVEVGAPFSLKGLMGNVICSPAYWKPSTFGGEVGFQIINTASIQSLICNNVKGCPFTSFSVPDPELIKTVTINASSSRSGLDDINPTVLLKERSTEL
Outline: (§1)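 Heparinized whole blood from male or female donors free of aspirin/NSAIDs for 14 days, 1 mL aliquots pre-warmed 15 min at 37 °C, 5% CO2; compound in DMSO, duplicate wells; COX-2 induced by E. coli LPS added 4.5 h later, incubated 5 h; stopped on ice with 2 mM EGTA; plasma methanol-extracted, TXB2 by EIA; average of two donors.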

[2] = target: T2, Prostaglandin G/H synthase 1 (Homo sapiens, UniProt P23219); assay: In vitro average percent Inhibition of Prostaglandin G/H synthase 1 (COX-1) at a concentration of 100 uM determined in human whole blood by human whole blood (HWB) assay; assay type: tissue-based
[3] = target: T1, Prostaglandin G/H synthase 2 (Homo sapiens); details: Blood; at 10 µM
[4] = target: T1, Prostaglandin G/H synthase 2 (Homo sapiens); details: at 10 µM
[5] = target: T1, Prostaglandin G/H synthase 2 (Homo sapiens); details: at 1 µM
[6] = target: T1, Prostaglandin G/H synthase 2 (Homo sapiens); details: Blood; at 1 µM
[7] = target: T2, Prostaglandin G/H synthase 1; assay: In vitro average percent uM in human whole blood by human whole blood assay; assay type: tissue-based; details: concentration not given here
[8] = target: T3, Prostaglandin G/H synthase 1 (Ovis aries) (UniProt P05979); assay: Compound was tested for in vitro inhibition of recombinant ovine Prostaglandin G/H synthase 1 (COX-1) at a concentration of 100 uM
T3 sequence (whole entry): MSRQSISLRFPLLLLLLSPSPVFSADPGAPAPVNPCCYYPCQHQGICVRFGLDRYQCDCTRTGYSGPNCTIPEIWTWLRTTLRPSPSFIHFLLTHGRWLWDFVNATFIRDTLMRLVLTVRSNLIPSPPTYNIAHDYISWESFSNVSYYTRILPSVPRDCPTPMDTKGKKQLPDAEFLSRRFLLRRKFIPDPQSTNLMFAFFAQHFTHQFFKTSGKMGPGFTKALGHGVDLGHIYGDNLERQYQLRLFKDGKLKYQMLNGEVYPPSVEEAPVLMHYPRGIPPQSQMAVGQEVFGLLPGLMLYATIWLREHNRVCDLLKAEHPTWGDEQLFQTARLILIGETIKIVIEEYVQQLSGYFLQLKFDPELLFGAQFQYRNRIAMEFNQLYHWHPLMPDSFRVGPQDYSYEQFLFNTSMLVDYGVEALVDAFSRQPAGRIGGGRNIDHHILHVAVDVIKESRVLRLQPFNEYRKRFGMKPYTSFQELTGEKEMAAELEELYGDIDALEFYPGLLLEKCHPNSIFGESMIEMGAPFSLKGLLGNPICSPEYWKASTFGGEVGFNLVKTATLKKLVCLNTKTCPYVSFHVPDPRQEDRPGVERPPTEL
Outline: (§2)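 Supplied recombinant ovine COX-1 (5 units) preincubated 2 min at 25 °C in 0.1 M Tris-HCl pH 8.0 with 5 mM EDTA, 2 mM phenol and heme; compound or DMSO added, 20 min at 25 °C; started with 10 mM arachidonic acid stock, 2 min at 37 °C; stopped with HCl, SnCl2 reduction; prostaglandins by EIA; percent inhibition versus solvent control.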

[9] = target: T2, Prostaglandin G/H synthase 1; assay: Compound was tested for in vitro inhibition of recombinant human Prostaglandin G/H synthase 1 (COX-1) by enzyme Assay
[10] = target: T4, Prostaglandin G/H synthase 2 (Homo sapiens, UniProt P35354); assay: Compound was tested for the inhibition of recombinant human Prostaglandin G/H synthase 2 (COX-2) by enzyme Assay
T4 sequence (P35354 whole entry): T1 sequence (whole entry)

[11] = target: T2, Prostaglandin G/H synthase 1; assay: In vitro average percent inhibition of human prostaglandin G/H synthase 1 (COX-1) at a concentration of 100 uM
Outline: as §2, with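 “human” for “ovine”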

[12] = target: T2, Prostaglandin G/H synthase 1; details: at 100 µM
[13] = target: T2, Prostaglandin G/H synthase 1; assay: In vitro average percent Inhibition of inhibition of Prostaglandin G/H synthase 1 (COX-1) at a concentration of 100 uM in human whole blood by human whole blood assay; assay type: tissue-based
[14] = target: T2, Prostaglandin G/H synthase 1; assay: In vitro average percent Inhibition of Prostaglandin G/H synthase 1 (COX-1) at a concentration of 100 uM determined in human whole blood assay by human whole blood (HWB) assay; assay type: tissue-based
[15] = target: T4, Prostaglandin G/H synthase 2; assay: Compound was tested for the inhibition of human Prostaglandin G/H synthase 2 (COX-2) in human whole blood; assay type: tissue-based
[16] = target: T2, Prostaglandin G/H synthase 1; assay: Compound was tested for in vitro Prostaglandin G/H synthase 1 (COX-1) idetermined in human whole blood by human whole blood assay; assay type: tissue-based
Outline: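 Heparinised (20 U/mL) whole blood from non-fasted donors free of aspirin/NSAIDs for 14 days, 1 mL aliquots, pre-warmed 15 min at 37 °C, 5% CO2 on a rotating shaker. DMSO-diluted compound added in duplicate; incubation ended 30 min after A23187 by ice and 2 mM EGTA (final). Plasma methanol-extracted, TXB2 by EIA; average of two donors.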

[17] = target: T4, Prostaglandin G/H synthase 2; assay: Compound was tested for the inhibition of recombinant human Prostaglandin G/H synthase 2 (COX-2)
[18] = target: T2, Prostaglandin G/H synthase 1; assay: Compound was tested for the inhibition of human Prostaglandin G/H synthase 1 (COX-1) in human whole blood; assay type: tissue-based
[19] = target: T2, Prostaglandin G/H synthase 1; assay: Compound was tested for the inhibition of recombinant human Prostaglandin G/H synthase 1 (COX-1)
[20] = target: T2, Prostaglandin G/H synthase 1; assay: In vitro average percent Inhibition of […] Prostaglandin G/H synthase 1 (COX-1) at a concentration of 100 uM determined by human whole blood (HWB) assay
[21] = target: T1, Prostaglandin G/H synthase 2 (Homo sapiens); assay: In vitro average percent Inhibition of Prostaglandin G/H synthase 2 (COX-2) at a concentration of 10 uM determined by human whole blood (HWB) assay; outline: as §1
[22] = target: T1, Prostaglandin G/H synthase 2 (Homo sapiens); assay: In vitro average percent Inhibition of Prostaglandin G/H synthase 2(COX-2) at a concentration of 1 uM determined in human whole blood by human whole blood (HWB) assay; assay type: tissue-based; outline: as §1
[23] = target: T1, Prostaglandin G/H synthase 2 (Homo sapiens); assay: In vitro average percent Inhibition of Prostaglandin G/H synthase 2 (COX-2) at a concentration of 1 uM determined in human whole blood by human whole blood assay; assay type: tissue-based; outline: as §1
[24] = target: T1, Prostaglandin G/H synthase 2 (Homo sapiens); assay: In vitro average percent Inhibition of Prostaglandin G/H synthase 2 (COX-2) at a concentration of 10 uM determined in human whole blood by human whole blood assay; assay type: tissue-based; outline: as §1

T2 sequence (P23219 whole entry): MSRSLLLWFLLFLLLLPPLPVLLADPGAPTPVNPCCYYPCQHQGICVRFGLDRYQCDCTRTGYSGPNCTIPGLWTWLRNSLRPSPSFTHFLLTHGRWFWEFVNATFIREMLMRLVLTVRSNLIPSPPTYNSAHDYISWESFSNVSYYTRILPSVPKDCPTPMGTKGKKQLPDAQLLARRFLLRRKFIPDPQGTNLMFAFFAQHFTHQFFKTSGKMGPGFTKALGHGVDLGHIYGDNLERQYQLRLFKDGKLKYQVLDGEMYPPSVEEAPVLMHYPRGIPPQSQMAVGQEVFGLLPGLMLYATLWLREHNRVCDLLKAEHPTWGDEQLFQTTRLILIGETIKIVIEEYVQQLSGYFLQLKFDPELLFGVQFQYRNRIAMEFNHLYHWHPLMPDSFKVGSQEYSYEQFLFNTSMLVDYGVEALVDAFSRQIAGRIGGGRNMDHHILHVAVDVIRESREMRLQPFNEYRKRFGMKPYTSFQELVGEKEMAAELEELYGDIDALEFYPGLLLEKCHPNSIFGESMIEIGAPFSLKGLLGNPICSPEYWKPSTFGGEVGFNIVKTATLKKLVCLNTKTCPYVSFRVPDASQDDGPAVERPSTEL

Row | inhibition [3] [%] | inhibition [4] [%] | inhibition [5] [%] | inhibition [11] [%] | inhibition [12] [%] | Structure (SMILES) | further results
1 | – | – | – | – | – | CS(=O)(=O)c1ccc(-c2ccccc2C(=O)c2cccc(F)c2)cc1 | inhibition [1]: 40%; inhibition [2]: 45%
2 | 85 | 40 | 10 | – | – | Cc1cccc(C(=O)c2cc3c(cc2-c2ccc(S(C)(=O)=O)cc2)OCO3)c1 | inhibition [6]: 40%; inhibition [7]: 95%; inhibition [8]: 0%
3 | 40 | 90 | 90 | – | – | CS(=O)(=O)c1ccc(-c2cc3c(cc2Cc2cc(F)cc(F)c2)OCO3)cc1 | inhibition [6]: 15%; inhibition [8]: 15%; inhibition [13]: 70%
4 | – | – | – | – | – | CS(=O)(=O)c1ccc(-c2ccccc2C=C2CCCCC2)cc1 | inhibition [14]: 60%
5 | 50 | 85 | 85 | 65 | 0 | CS(=O)(=O)c1ccc(-c2cc3c(cc2Cc2ccccc2)OCO3)cc1 | pIC50 [15]: 5.00; pIC50 [16]: 4.22
6 | – | 90 | 85 | – | 90 | NS(=O)(=O)c1ccc(-c2cc3c(cc2Cc2ccccc2)OCO3)cc1 | inhibition [2]: 90%; pIC50 [17]: 7.30; pIC50 [18]: 4.22; pIC50 [19]: 4.60
7 | – | – | – | – | – | CS(=O)(=O)c1ccc(-c2cc3c(cc2-c2cc(F)cc(F)c2)OCO3)cc1 | inhibition [20]: 65%; inhibition [21]: 35%; inhibition [22]: 0%
8 | – | 0 | 15 | 65 | 10 | CS(=O)(=O)c1ccc(-c2cc3c(cc2CCCc2ccccc2)OCO3)cc1 | inhibition [23]: 15%; inhibition [24]: 35%

Row | Structure (SMILES) | inhibition [3] [%] | inhibition [4] [%] | inhibition [5] [%] | inhibition [11] [%] | inhibition [12] [%] | further results
9 | CS(=O)(=O)c1ccc(-c2cc3c(cc2C=C2CCCCC2)OCO3)cc1 | – | 90 | 90 | 50 | 0 | pIC50 [9]: < 4.00; pIC50 [10]: 7.15
